# Laboratory results: ChEMBL document CHEMBL2384970, “Development of peptidomimetic boronates as proteasome inhibitors” (Eur J Med Chem, 2013)
# The source made the active and inactive calls. The rule behind the calls is not given here.
# Experiments:
# [1] = target: Proteasome Macropain subunit (Homo sapiens) (UniProt P49721); test: Inhibition of human 20S proteasome trypsin like activity using Boc-Leu-Leu-Arg-Arg-AMC as substrate at 20 uM measured over 10 mins by fluorescence assay; details: in the assay text read “Boc-Leu-Arg-Arg-AMC” for “Boc-Leu-Leu-Arg-Arg-AMC”
# Proteasome Macropain subunit (Homo sapiens), sequence (P49721 whole entry): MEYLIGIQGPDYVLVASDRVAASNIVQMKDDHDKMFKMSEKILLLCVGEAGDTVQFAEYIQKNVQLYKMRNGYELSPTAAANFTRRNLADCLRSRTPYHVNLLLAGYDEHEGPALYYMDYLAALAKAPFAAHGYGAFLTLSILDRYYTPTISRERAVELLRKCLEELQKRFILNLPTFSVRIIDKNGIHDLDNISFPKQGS
# Procedure, shortened: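 Tryptic activity of human erythrocyte 20S proteasome at 0.0025 mg mL1, 30 °C, in 50 mM Tris pH 7.4, 50 mM NaCl, 0.5 mM EDTA, 0.03% SDS, 7.5% DMSO. Compound at […]. Boc-Leu-Arg-Arg-AMC at […]. Continuous 10-min fluorescence reading (ex 380/em 460 nm) against a DMSO control.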
# [2] = target: T1, Proteasome Macropain subunit MB1 (Homo sapiens, UniProt P28074); test: Inhibition of human 20S proteasome chymotrypsin like activity using Suc-Leu-Leu-Val-Tyr-AMC as substrate measured over 10 mins by fluorescence assay
# T1 sequence (P28074 whole entry): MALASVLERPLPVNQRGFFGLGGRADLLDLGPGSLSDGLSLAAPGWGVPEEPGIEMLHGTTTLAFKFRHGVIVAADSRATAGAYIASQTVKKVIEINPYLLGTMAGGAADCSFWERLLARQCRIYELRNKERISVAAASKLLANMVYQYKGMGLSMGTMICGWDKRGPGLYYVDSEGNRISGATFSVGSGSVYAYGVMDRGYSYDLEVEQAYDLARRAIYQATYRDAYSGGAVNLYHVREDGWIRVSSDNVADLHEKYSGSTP
# [3] = target: T2, Proteasome Macropain subunit MB1 (Homo sapiens) (UniProt P28074); test: Inhibition of human 20S proteasome chymotrypsin like activity using Suc-Leu-Leu-Val-Tyr-AMC as substrate at 20 uM measured over 10 mins by fluorescence assay relative to control
# T2 sequence (whole entry): T1 sequence (P28074 whole entry)
# Procedure, shortened: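 Screening run at a single […] inhibitor concentration against purified human erythrocyte 20S proteasome, using an equal amount of DMSO as the negative control. AMC fluorescence read at ex 380/em 460 nm continuously for 10 min.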
# Proteasome component C5 = target: T3, Proteasome component C5 (Homo sapiens, UniProt P20618); test: Inhibition of human 20S proteasome post-glutamyl peptide hydrolyzing activity using Z-Leu-Leu-Glu-AMC as substrate measured over 10 mins by fluorescence assay
# T3 sequence (P20618 whole entry): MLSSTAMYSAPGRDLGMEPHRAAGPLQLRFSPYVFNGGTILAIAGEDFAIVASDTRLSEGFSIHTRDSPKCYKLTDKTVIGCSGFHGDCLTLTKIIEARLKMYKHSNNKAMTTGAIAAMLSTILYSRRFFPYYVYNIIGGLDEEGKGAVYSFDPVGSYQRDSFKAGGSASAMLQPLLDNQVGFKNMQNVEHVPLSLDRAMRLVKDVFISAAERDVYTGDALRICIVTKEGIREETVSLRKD
# Homo sapiens = organism: Homo sapiens; test: Selectivity ratio of Ki for human 20S proteasome post-glutamyl peptide hydrolyzing activity to Ki for human 20S proteasome chymotrypsin like activity
# [4] = Inhibition of bovine pancreatic alpha-chymotrypsin using Suc-Leu-Leu-Val-Tyr-AMC as substrate measured over 10 mins by fluorescence assay; design: species or system Bos taurus
# Procedure, shortened: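 Bovine pancreatic alpha-chymotrypsin ([…] as printed) incubated at 20 °C with test compound in 50 mM Tris pH 8.0, 100 mM NaCl, 5 mM EDTA, 7.5% DMSO. Substrate at […] final. Product release followed over 10 min. Ki obtained from progress curves fitted to a 4-parameter IC50 equation and corrected for substrate.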
SMILES,inhibition [1],Ki [2],inhibition [3],Ki (Proteasome component C5),Ratio Ki (Homo sapiens),Ki [4]
CC(C)C[C@H](NC(=O)[C@H](Cc1ccccc1)NC(=O)c1cnccn1)B(O)O,,,> 40%,,,
CC(C)C[C@H](NC(=O)Cn1cc(Br)c2ncccc2c1=O)B(O)O,inactive,170 nM,> 40%,,,
CC(C)C[C@H](NC(=O)Cn1ccc2c(c1=O)CCCN2C)B(O)O,inactive,1620 nM,> 40%,,,
CC(C)C[C@H](NC(=O)Cn1ccccc1=O)B(O)O,inactive,260 nM,> 40%,,5.3,
CC(C)C[C@H](NC(=O)[C@H](C)n1ccc2ncccc2c1=O)B(O)O,inactive,1340 nM,> 40%,,10,9160 nM
CC(C)C[C@H](NC(=O)Cn1ccc(Nc2ccccc2)cc1=O)B(O)O,inactive,98 nM,> 40%,,52,12700 nM
CC(C)C[C@H](NC(=O)Cn1ccc(N2CCOCC2)cc1=O)B(O)O,inactive,1450 nM,> 40%,,,
CC(C)C[C@H](NC(=O)Cn1ccc(N2CCN(C)CC2)cc1=O)B(O)O,inactive,,30%,,,

# The remaining compounds from weak to strong by Ki [2], led by results:
inhibition [1],Ki [2],inhibition [3],Ki (Proteasome component C5),Ratio Ki (Homo sapiens),Ki [4],SMILES
inactive,5900 nM,> 40%,Not Active,,,C=CCN1CCN(c2ccn(CC(=O)N[C@@H](CC(C)C)B(O)O)c(=O)c2)CC1
inactive,800 nM,> 40%,,5.5,,CCN(CC)c1ccn(CC(=O)N[C@@H](CC(C)C)B(O)O)c(=O)c1
inactive,440 nM,> 40%,,,,CC(C)C[C@H](NC(=O)Cn1ccc2ncccc2c1=O)B(O)O
inactive,300 nM,> 40%,,,,CC(C)C[C@H](NC(=O)Cn1ccc(N2CCCCC2)cc1=O)B(O)O
